Data published in ChEMBL document CHEMBL2407062, “Synthesis and anticancer activities of 5,6,7-trimethoxy-N-phenyl(ethyl)-4-aminoquinazoline derivatives” (Eur J Med Chem, 2013).
Activity calls are given as the source filed them. The rule behind the calls is not given here.

What was measured:
[1] = system: PC-3; assay: Growth inhibition of human PC3 cells at 10 uM after 72 hrs by MTT assay relative to control; format: functional; conditions: Homo sapiens, PC-3, 72 h; read-out: GI
Procedure, shortened: (§1)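 Cells in RPMI 1640 with 10% heat-inactivated FBS, 37 °C, 5% CO2. Seeded at 2 × 10³ cells per well. Compounds dissolved in DMSO, diluted in medium, tested at 1–100 μM for 72 h; 0.1% DMSO control. MTT read-out, absorbance at 595 nm. Mean ± SD of triplicate experiments. IC50 taken from the dose–response curve.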

[2] = system: PC-3; assay: Induction of apoptosis in human PC3 cells assessed as pycnosis at 10 uM after 24 to 72 hrs by AO/EB staining-based fluorescence microscopic analysis; format: functional, cell-based
Procedure, shortened: (§2)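 PC3 cells seeded at 5 × 10⁴ cells/mL on cover slips, then given fresh medium with 10% FBS plus compound, 10 μM for 24–72 h. HCPT 10 μM positive control. Stained with AO/EB (100 μg/mL) and examined by fluorescence microscopy. Green: live; green-yellow: early apoptotic; orange fragments: late apoptotic; orange without condensed chromatin: necrotic.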

[3] = system: Bcap37; assay: Growth inhibition of human Bcap37 cells after 72 hrs by MTT assay; format: functional, cell-based; conditions: Bcap37, 72 h; procedure, shortened: as §1
[4] = molecular target: T1, Mitogen-activated protein kinase; ERK1/ERK2 (Homo sapiens) (UniProt P27361+P28482); assay: Inhibition of EGF-induced ERK1/2 phosphorylation in human PC3 cells at 10 uM incubated for 60 mins prior to EGF-treatment measured after 10 mins by Western blotting analysis; format: cell-based; conditions: PC-3
T1 sequence (P27361 whole entry, looked up): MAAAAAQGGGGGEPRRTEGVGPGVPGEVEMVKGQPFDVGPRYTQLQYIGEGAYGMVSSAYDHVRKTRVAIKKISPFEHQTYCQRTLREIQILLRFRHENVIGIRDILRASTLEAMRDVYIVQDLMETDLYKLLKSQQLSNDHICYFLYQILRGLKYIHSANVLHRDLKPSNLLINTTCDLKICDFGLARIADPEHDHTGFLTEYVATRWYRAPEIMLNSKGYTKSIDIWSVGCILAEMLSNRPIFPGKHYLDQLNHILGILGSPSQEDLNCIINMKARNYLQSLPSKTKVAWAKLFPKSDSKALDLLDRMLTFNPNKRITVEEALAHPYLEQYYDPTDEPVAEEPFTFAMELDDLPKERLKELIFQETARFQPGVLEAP
T1 sequence (P28482 whole entry, looked up): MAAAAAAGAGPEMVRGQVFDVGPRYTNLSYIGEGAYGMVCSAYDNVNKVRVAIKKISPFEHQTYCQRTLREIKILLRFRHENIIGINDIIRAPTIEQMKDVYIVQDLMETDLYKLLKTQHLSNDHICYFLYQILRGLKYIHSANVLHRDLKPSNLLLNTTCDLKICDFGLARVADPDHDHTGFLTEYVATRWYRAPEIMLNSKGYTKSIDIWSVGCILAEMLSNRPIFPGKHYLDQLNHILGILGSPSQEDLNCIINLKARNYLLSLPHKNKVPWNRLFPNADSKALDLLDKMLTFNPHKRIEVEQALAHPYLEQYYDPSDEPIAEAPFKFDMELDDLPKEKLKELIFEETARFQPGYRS
Procedure, shortened: (§3)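 PC3 cells grown 36–48 h in RPMI 1640 with 10% FBS at 37 °C, then serum-starved 24 h. Treated with compound for 60 min, then EGF 10 ng/mL for 10 min; quenched on ice. Cells washed with cold PBS and lysed in NP-40/SDS buffer with Na3VO4 and NaF. Run on 10% SDS-PAGE, PVDF blot probed for pERK1/2 with actin as loading control, ECL detection.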

[5] = system: PC-3; assay: Induction of apoptosis in human PC3 cells assessed as apoptotic rate at 5 uM after 72 hrs by annexin-V FITC and propidium iodide staining-based FACS flow cytometric analysis relative to control; format: functional
Procedure, shortened: (§4)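 PC3 cells exposed to 1, 5 or 10 μM for 24, 48 or 72 h. Controls were 0.1% DMSO and HCPT 10 μM. Cells at 1 × 10⁶/mL washed twice with cold PBS, resuspended in binding buffer, stained with annexin V-FITC and PI. Apoptosis ratio is the sum of early (annexin+/PI−) and late (annexin+/PI+) fractions.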

[6] = system: PC-3; assay: Induction of apoptosis in human PC3 cells assessed as apoptotic rate at 1 to 10 uM by annexin-V FITC and propidium iodide staining-based FACS flow cytometric analysis; format: functional, cell-based; conditions: TDE = time-dependent effect; procedure, shortened: as §4
[7] = system: PC-3; assay: Induction of apoptosis in human PC3 cells assessed as apoptotic cells at 10 uM after 72 hrs by Hoechst 33258 staining-based fluorescence microscopic analysis; format: functional, cell-based
Procedure, shortened: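 PC3 cells treated at 1 and 10 μM for 72 h, then stained with Hoechst 33258 and viewed by fluorescence microscopy. DMSO negative control; HCPT 10 μM for 72 h positive control. Bright blue condensed nuclei were scored as apoptotic.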

[8] = system: PC-3; assay: Induction of apoptosis in human PC3 cells at 10 uM after 24 to 72 hrs by AO/EB staining-based fluorescence microscopic analysis; format: functional, cell-based; procedure, shortened: as §2
[9] = system: PC-3; assay: Induction of apoptosis in human PC3 cells assessed as cell budding at 10 uM after 24 to 72 hrs by AO/EB staining-based fluorescence microscopic analysis; format: functional; procedure, shortened: as §2
[10] = system: PC-3; assay: Induction of apoptosis in human PC3 cells assessed as apoptotic rate at 1 uM after 72 hrs by annexin-V FITC and propidium iodide staining-based FACS flow cytometric analysis relative to control; format: functional; procedure, shortened: as §4
[11] = system: PC-3; assay: Induction of apoptosis in human PC3 cells assessed as apoptotic rate at 10 uM after 72 hrs by annexin-V FITC and propidium iodide staining-based FACS flow cytometric analysis relative to control; format: functional
Procedure, shortened: (§5)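 PC3 cells (RPMI 1640 with 10% heat-inactivated FBS, 37 °C, 5% CO2) exposed to compound for 24, 48 or 72 h; 0.1% DMSO as negative control. Cells at 1 × 10⁶/mL washed twice in cold PBS, resuspended in binding buffer, stained with Annexin V-FITC and PI. Apoptosis ratio is early (Annexin+/PI−) plus late (Annexin+/PI+) apoptotic cells.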

[12] = system: PC-3; assay: Growth inhibition of human PC3 cells after 72 hrs by MTT assay; format: functional, cell-based; conditions: PC-3, 72 h; procedure, shortened: as §1
[13] = system: BGC-823; assay: Growth inhibition of human BGC823 cells after 72 hrs by MTT assay; format: functional, cell-based; conditions: BGC-823, 72 h; procedure, shortened: as §1
[14] = molecular target: T1, Mitogen-activated protein kinase; ERK1/ERK2 (Homo sapiens); assay: Inhibition of EGF-induced ERK1/2 phosphorylation in human PC3 cells at 1.28 uM incubated for 60 mins prior to EGF-treatment measured after 10 mins by Western blotting analysis; format: cell-based; conditions: PC-3; procedure, shortened: as §3
[15] = system: PC-3; assay: Induction of apoptosis in human PC3 cells assessed as apoptotic rate at 5 uM after 24 hrs by annexin-V FITC and propidium iodide staining-based FACS flow cytometric analysis relative to control; format: functional; procedure, shortened: as §4
[16] = system: PC-3; assay: Induction of apoptosis in human PC3 cells assessed as late apoptotic cells at 10 uM after 72 hrs by AO/EB staining-based fluorescence microscopic analysis; format: functional, cell-based; procedure, shortened: as §2
[17] = system: Bcap37; assay: Growth inhibition of human Bcap37 cells at 1 uM after 72 hrs by MTT assay relative to control; format: functional; conditions: Homo sapiens, Bcap37, 72 h; read-out: GI; procedure, shortened: as §1
[18] = system: PC-3; assay: Induction of necrosis in human PC3 cells at 10 uM after 72 hrs by AO/EB staining-based fluorescence microscopic analysis; format: cell-based; conditions: pc-3, 72 h; procedure, shortened: as §2
[19] = system: PC-3; assay: Induction of apoptosis in human PC3 cells assessed as apoptotic rate at 1 uM after 48 hrs by annexin-V FITC and propidium iodide staining-based FACS flow cytometric analysis relative to control; format: functional; procedure, shortened: as §4
[20] = system: PC-3; assay: Growth inhibition of human PC3 cells at 1 uM after 72 hrs by MTT assay relative to control; format: functional; conditions: Homo sapiens, PC-3, 72 h; read-out: GI; procedure, shortened: as §1
[21] = system: PC-3; assay: Induction of apoptosis in human PC3 cells assessed as apoptotic rate at 10 uM after 48 hrs by annexin-V FITC and propidium iodide staining-based FACS flow cytometric analysis relative to control; format: functional; procedure, shortened: as §5
[22] = system: BGC-823; assay: Growth inhibition of human BGC823 cells at 1 uM after 72 hrs by MTT assay relative to control; format: functional; conditions: BGC-823, 72 h, read-out: GI; procedure, shortened: as §1
[23] = system: PC-3; assay: Induction of apoptosis in human PC3 cells assessed as DNA fragmentation at 10 uM by agarose gel electrophoretic analysis; format: functional, cell-based
Procedure, shortened: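 PC3 cells treated at 10 μM. Apoptotic DNA fragments extracted, run on agarose gel electrophoresis, stained with Gold View.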

[24] = system: PC-3; assay: Induction of apoptosis in human PC3 cells assessed as apoptotic rate at 10 uM after 24 hrs by annexin-V FITC and propidium iodide staining-based FACS flow cytometric analysis relative to control; format: functional; procedure, shortened: as §5
[25] = system: Bcap37; assay: Growth inhibition of human Bcap37 cells at 10 uM after 72 hrs by MTT assay relative to control; format: functional; conditions: Homo sapiens, Bcap37, 72 h; read-out: GI; procedure, shortened: as §1
[26] = system: PC-3; assay: Induction of apoptosis in human PC3 cells assessed as apoptotic rate after 24 to 72 hrs by annexin-V FITC and propidium iodide staining-based FACS flow cytometric analysis; format: functional, cell-based; procedure, shortened: as §4
[27] = system: BGC-823; assay: Growth inhibition of human BGC823 cells at 10 uM after 72 hrs by MTT assay relative to control; format: functional; conditions: BGC-823, 72 h, read-out: GI; procedure, shortened: as §1
[28] = system: PC-3; assay: Induction of apoptosis in human PC3 cells assessed as apoptotic rate at 1 uM after 24 hrs by annexin-V FITC and propidium iodide staining-based FACS flow cytometric analysis relative to control; format: functional; procedure, shortened: as §4
[29] = system: PC-3; assay: Induction of apoptosis in human PC3 cells assessed as apoptotic rate at 5 uM after 48 hrs by annexin-V FITC and propidium iodide staining-based FACS flow cytometric analysis relative to control; format: functional; procedure, shortened: as §4
[30] = system: PC-3; assay: Induction of apoptosis in human PC3 cells assessed as membrane blebbing at 10 uM after 24 to 72 hrs by AO/EB staining-based fluorescence microscopic analysis; format: functional, cell-based; procedure, shortened: as §2
[31] = system: PC-3; assay: Induction of apoptosis in human PC3 cells assessed as apoptotic rate at 30 uM after 24 hrs by annexin-V FITC and propidium iodide staining-based FACS flow cytometric analysis relative to control; format: functional; procedure, shortened: as §5
[32] = system: PC-3; assay: Induction of apoptosis in human PC3 cells assessed as pycnosis at 10 uM after 48 hrs by AO/EB staining-based fluorescence microscopic analysis; format: functional, cell-based
Procedure, shortened: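 PC3 cells seeded at 5 × 10⁴ cells/mL on sterile coverslips. Medium replaced with fresh medium plus 10% FBS containing compound, treated 24–72 h. Coverslips inverted onto acridine orange/ethidium bromide stain ([…] as printed) and read by fluorescence microscopy. Live cells scored green, early apoptotic green-yellow, late apoptotic orange, necrotic orange without condensed chromatin.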

[33] = system: PC-3; assay: Induction of apoptosis in human PC3 cells assessed as apoptotic rate at 20 uM after 24 hrs by annexin-V FITC and propidium iodide staining-based FACS flow cytometric analysis relative to control; format: functional; procedure, shortened: as §5
[34] = system: PC-3; assay: Induction of apoptosis in human PC3 cells assessed as apoptotic rate at 20 uM after 72 hrs by annexin-V FITC and propidium iodide staining-based FACS flow cytometric analysis relative to control; format: functional; procedure, shortened: as §5
[35] = system: PC-3; assay: Induction of apoptosis in human PC3 cells assessed as apoptotic rate at 30 uM after 48 hrs by annexin-V FITC and propidium iodide staining-based FACS flow cytometric analysis relative to control; format: functional; procedure, shortened: as §5
[36] = system: PC-3; assay: Induction of apoptosis in human PC3 cells assessed as apoptotic rate at 30 uM after 72 hrs by annexin-V FITC and propidium iodide staining-based FACS flow cytometric analysis relative to control; format: functional; procedure, shortened: as §5
[37] = system: PC-3; assay: Induction of apoptosis in human PC3 cells assessed as apoptotic rate at 20 uM after 48 hrs by annexin-V FITC and propidium iodide staining-based FACS flow cytometric analysis relative to control; format: functional; procedure, shortened: as §5
[38] = system: PC-3; assay: Induction of apoptosis in human PC3 cells assessed as compact nucleus at 10 uM after 72 hrs by Hoechst 33258 staining-based fluorescence microscopic analysis; format: functional, cell-based
Procedure, shortened: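 PC3 cells treated 72 h, then stained with Hoechst 33258 and viewed by fluorescence microscopy. DMSO served as negative control. Live nuclei scored as uniformly light blue; apoptotic nuclei bright blue with condensed chromatin and karyopyknosis.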

COc1cc2ncnc(NCCc3ccccc3F)c2c(OC)c1OC
inhibition of growth at 10 µM [1]: 90.6%
Activity [2]: Active
IC50 [3]: 3.1 µM
inhibition [4]: Active
Activity [5]: 19.8%
Activity [6]: tde
Activity [7]: Active
Activity [8]: Active
Activity [9]: Active
Activity [10]: 11.6%
Activity [11]: 31.8%
IC50 [12]: 6.2 µM
IC50 [13]: 3.2 µM
inhibition [14]: Active
Activity [15]: 8.2%
Activity [16]: Active
inhibition of growth at 1 µM [17]: 46.5%
Activity [18]: Non-toxic
Activity [19]: 9.5%
inhibition of growth at 1 µM [20]: 22.6%
Activity [21]: 16.4%
inhibition of growth at 1 µM [22]: 38.7%
Activity [23]: Active
Activity [24]: 10.9%
inhibition of growth at 10 µM [25]: 90.4%
Activity [26]: Dose-dependent effect
inhibition of growth at 10 µM [27]: 88.2%
Activity [28]: 5.1%
Activity [29]: 11.1%
Activity [30]: Active

CC[C@@]1(O)C(=O)OCc2c1cc1n(c2=O)Cc2cc3cc(O)ccc3nc2-1 [HYDROXYCAMPTOTHECIN]
Activity [31]: 11.9%
Activity [32]: Active
Activity [33]: 7.4%
Activity [34]: 19.8%
Activity [11]: 17%
Activity [35]: 12.8%
Activity [21]: 8.3%
Activity [24]: 5.7%
Activity [36]: 38.2%
Activity [37]: 11.9%
Activity [38]: Active
